Measurements: ChEMBL document CHEMBL3593182, “Phytochemical Investigation of the Constituents Derived from the Australian Plant Macropidia fuliginosa” (2015)
The source made the active and inactive calls. No cut-off for these calls is given here.

Tests used:
[1] = tested on: Escherichia coli; assay: Antimicrobial activity against Escherichia coli ATCC 25922 assessed as zone of inhibition at 3675 uM incubated overnight at 37 degC; assay type: functional, organism-based
Outline: (§1)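 Pure isolates screened against a panel of five bacteria and one fungus, each at a single concentration within 1639–5230 μM. A commercial antibiotic and antifungal agent were tested in parallel as references. Growth inhibition was recorded as the zone of inhibition.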

[2] = tested on: Staphylococcus aureus; assay: Antimicrobial activity against Staphylococcus aureus ATCC 25923 assessed as zone of inhibition at 3675 uM incubated overnight at 37 degC; assay type: functional, organism-based; outline: as §1
[3] = tested on: Staphylococcus aureus; assay: Antimicrobial activity against methicillin-resistant Staphylococcus aureus 344/2-32 assessed as zone of inhibition at 3675 uM incubated overnight at 37 degC; assay type: functional, organism-based
[4] = tested on: Pseudomonas aeruginosa; assay: Antimicrobial activity against Pseudomonas aeruginosa ATCC 27853 assessed as zone of inhibition at 3675 uM incubated overnight at 37 degC; assay type: functional, organism-based; outline: as §1
[5] = tested on: Streptococcus pyogenes; assay: Antimicrobial activity against Streptococcus pyogenes 345/1 assessed as zone of inhibition at 3675 uM incubated overnight at 37 degC; assay type: functional, organism-based
[6] = tested on: Candida albicans; assay: Antimicrobial activity against Candida albicans ATCC 10231 assessed as zone of inhibition at 3675 uM incubated overnight at 37 degC; assay type: functional, organism-based; outline: as §1
[7] = tested on: Escherichia coli; assay: Antimicrobial activity against Escherichia coli ATCC 25922 assessed as zone of inhibition at 3875 uM incubated overnight at 37 degC; assay type: functional, organism-based; outline: as §1
[8] = tested on: Staphylococcus aureus; assay: Antimicrobial activity against Staphylococcus aureus ATCC 25923 assessed as zone of inhibition at 3875 uM incubated overnight at 37 degC; assay type: functional; settings: read-out: IZ; outline: as §1
[9] = tested on: Staphylococcus aureus; assay: Antimicrobial activity against methicillin-resistant Staphylococcus aureus 344/2-32 assessed as zone of inhibition at 3875 uM incubated overnight at 37 degC; assay type: functional, organism-based
[10] = tested on: Pseudomonas aeruginosa; assay: Antimicrobial activity against Pseudomonas aeruginosa ATCC 27853 assessed as zone of inhibition at 3875 uM incubated overnight at 37 degC; assay type: functional; settings: read-out: IZ; outline: as §1
[11] = tested on: Streptococcus pyogenes; assay: Antimicrobial activity against Streptococcus pyogenes 345/1 assessed as zone of inhibition at 3875 uM incubated overnight at 37 degC; assay type: functional, organism-based
[12] = tested on: Candida albicans; assay: Antimicrobial activity against Candida albicans ATCC 10231 assessed as zone of inhibition at 3875 uM incubated overnight at 37 degC; assay type: functional, organism-based; outline: as §1
[13] = tested on: Escherichia coli; assay: Antimicrobial activity against Escherichia coli ATCC 25922 assessed as zone of inhibition at 2211 uM incubated overnight at 37 degC; assay type: functional, organism-based; outline: as §1
[14] = tested on: Staphylococcus aureus; assay: Antimicrobial activity against Staphylococcus aureus ATCC 25923 assessed as zone of inhibition at 2211 uM incubated overnight at 37 degC; assay type: functional; settings: read-out: IZ; outline: as §1
[15] = tested on: Staphylococcus aureus; assay: Antimicrobial activity against methicillin-resistant Staphylococcus aureus 344/2-32 assessed as zone of inhibition at 2211 uM incubated overnight at 37 degC; assay type: functional, organism-based
[16] = tested on: Pseudomonas aeruginosa; assay: Antimicrobial activity against Pseudomonas aeruginosa ATCC 27853 assessed as zone of inhibition at 2211 uM incubated overnight at 37 degC; assay type: functional, organism-based; outline: as §1
[17] = tested on: Streptococcus pyogenes; assay: Antimicrobial activity against Streptococcus pyogenes 345/1 assessed as zone of inhibition at 2211 uM incubated overnight at 37 degC; assay type: functional; settings: read-out: IZ; outline: as §1
[18] = tested on: Candida albicans; assay: Antimicrobial activity against Candida albicans ATCC 10231 assessed as zone of inhibition at 2211 uM incubated overnight at 37 degC; assay type: functional, organism-based; outline: as §1
[19] = tested on: Escherichia coli; assay: Antimicrobial activity against Escherichia coli ATCC 25922 assessed as zone of inhibition at 3030 uM incubated overnight at 37 degC; assay type: functional, organism-based; outline: as §1
[20] = tested on: Staphylococcus aureus; assay: Antimicrobial activity against Staphylococcus aureus ATCC 25923 assessed as zone of inhibition at 3030 uM incubated overnight at 37 degC; assay type: functional, organism-based; outline: as §1
[21] = tested on: Staphylococcus aureus; assay: Antimicrobial activity against methicillin-resistant Staphylococcus aureus 344/2-32 assessed as zone of inhibition at 3030 uM incubated overnight at 37 degC; assay type: functional, organism-based
[22] = tested on: Pseudomonas aeruginosa; assay: Antimicrobial activity against Pseudomonas aeruginosa ATCC 27853 assessed as zone of inhibition at 3030 uM incubated overnight at 37 degC; assay type: functional; settings: read-out: IZ; outline: as §1
[23] = tested on: Streptococcus pyogenes; assay: Antimicrobial activity against Streptococcus pyogenes 345/1 assessed as zone of inhibition at 3030 uM incubated overnight at 37 degC; assay type: functional, organism-based; outline: as §1
[24] = tested on: Candida albicans; assay: Antimicrobial activity against Candida albicans ATCC 10231 assessed as zone of inhibition at 3030 uM incubated overnight at 37 degC; assay type: functional, organism-based; outline: as §1
[25] = tested on: Escherichia coli; assay: Antimicrobial activity against Escherichia coli ATCC 25922 assessed as zone of inhibition at 1724 uM incubated overnight at 37 degC; assay type: functional; settings: read-out: IZ; outline: as §1
[26] = tested on: Staphylococcus aureus; assay: Antimicrobial activity against Staphylococcus aureus ATCC 25923 assessed as zone of inhibition at 1724 uM incubated overnight at 37 degC; assay type: functional, organism-based; outline: as §1
[27] = tested on: Staphylococcus aureus; assay: Antimicrobial activity against methicillin-resistant Staphylococcus aureus 344/2-32 assessed as zone of inhibition at 1724 uM incubated overnight at 37 degC; assay type: functional, organism-based
[28] = tested on: Pseudomonas aeruginosa; assay: Antimicrobial activity against Pseudomonas aeruginosa ATCC 27853 assessed as zone of inhibition at 1724 uM incubated overnight at 37 degC; assay type: functional; settings: read-out: IZ; outline: as §1
[29] = tested on: Streptococcus pyogenes; assay: Antimicrobial activity against Streptococcus pyogenes 345/1 assessed as zone of inhibition at 1724 uM incubated overnight at 37 degC; assay type: functional; settings: read-out: IZ; outline: as §1
[30] = tested on: Candida albicans; assay: Antimicrobial activity against Candida albicans ATCC 10231 assessed as zone of inhibition at 1724 uM incubated overnight at 37 degC; assay type: functional, organism-based; outline: as §1
[31] = tested on: Escherichia coli; assay: Antimicrobial activity against Escherichia coli ATCC 25922 assessed as zone of inhibition at 3649 uM incubated overnight at 37 degC; assay type: functional, organism-based; outline: as §1
[32] = tested on: Staphylococcus aureus; assay: Antimicrobial activity against Staphylococcus aureus ATCC 25923 assessed as zone of inhibition at 3649 uM incubated overnight at 37 degC; assay type: functional, organism-based; outline: as §1
[33] = tested on: Staphylococcus aureus; assay: Antimicrobial activity against methicillin-resistant Staphylococcus aureus 344/2-32 assessed as zone of inhibition at 3649 uM incubated overnight at 37 degC; assay type: functional, organism-based
[34] = tested on: Pseudomonas aeruginosa; assay: Antimicrobial activity against Pseudomonas aeruginosa ATCC 27853 assessed as zone of inhibition at 3649 uM incubated overnight at 37 degC; assay type: functional; settings: read-out: IZ; outline: as §1
[35] = tested on: Streptococcus pyogenes; assay: Antimicrobial activity against Streptococcus pyogenes 345/1 assessed as zone of inhibition at 3649 uM incubated overnight at 37 degC; assay type: functional, organism-based
[36] = tested on: Candida albicans; assay: Antimicrobial activity against Candida albicans ATCC 10231 assessed as zone of inhibition at 3649 uM incubated overnight at 37 degC; assay type: functional, organism-based; outline: as §1

`O=C1C(O)=Cc2cccc3ccc(-c4ccccc4)c1c23` was tested, and the “inhibition zone (IZ)” value [1] was “inactive”, the “inhibition zone (IZ)” value [2] was “inactive” and the “inhibition zone (IZ)” value [3] was “inactive”. The “inhibition zone (IZ)” value [4] was “inactive”, the “inhibition zone (IZ)” value [5] was “inactive” and the “inhibition zone (IZ)” value [6] was “inactive”.
`O=C1C(=O)c2c(-c3ccccc3)ccc3cccc1c23` was tested, and the “inhibition zone (IZ)” value [7] was “inactive”, the zone of inhibition at 3875 µM [8] was 2 mm and the “inhibition zone (IZ)” value [9] was “inactive”. For the same compound, the zone of inhibition at 3875 µM [10] was 1 mm, the “inhibition zone (IZ)” value [11] was “inactive” and the “inhibition zone (IZ)” value [12] was “inactive”.
In the case of `Oc1ccc(/C=C/c2cc(O)c3c(-c4cc(O)cc(O)c4)c(-c4ccc(O)cc4)oc3c2)cc1`, the “inhibition zone (IZ)” value [13] is reported as “inactive”, the zone of inhibition at 2211 µM [14] is reported as 2 mm and the “inhibition zone (IZ)” value [15] is reported as “inactive”. For the same compound, the “inhibition zone (IZ)” value [16] was “inactive”, the zone of inhibition at 2211 µM [17] was 1 mm and the “inhibition zone (IZ)” value [18] was “inactive”.
In the case of `O=C(/C=C/c1ccc(O)cc1)c1c(O)cc(O)cc1O[C@@H]1O[C@H](CO)[C@@H](O)[C@H](O)[C@H]1O`, the “inhibition zone (IZ)” value [19] is reported as “inactive”, the “inhibition zone (IZ)” value [20] is reported as “inactive” and the “inhibition zone (IZ)” value [21] is reported as “inactive”. The zone of inhibition at 3030 µM [22] was 2 mm, the “inhibition zone (IZ)” value [23] was “inactive” and the “inhibition zone (IZ)” value [24] was “inactive”.
In the case of `O=C(/C=C/c1ccc(O)cc1)OC[C@H]1O[C@@H](Oc2cc(O)cc3c2C(=O)CC(c2ccc(O)cc2)O3)[C@H](O)[C@@H](O)[C@@H]1O` (stereo partly specified), the zone of inhibition at 1724 µM [25] is reported as 1 mm, the “inhibition zone (IZ)” value [26] is reported as “inactive” and the “inhibition zone (IZ)” value [27] is reported as “inactive”. For the same compound, the zone of inhibition at 1724 µM [28] was 10 mm, the zone of inhibition at 1724 µM [29] was 1 mm and the “inhibition zone (IZ)” value [30] was “inactive”.
In the case of `O=C1OC(=O)c2c(-c3ccccc3)ccc3cccc1c23`, the “inhibition zone (IZ)” value [31] is reported as “inactive”, the “inhibition zone (IZ)” value [32] is reported as “inactive” and the “inhibition zone (IZ)” value [33] is reported as “inactive”. For the same compound, the zone of inhibition at 3649 µM [34] was 2 mm, the “inhibition zone (IZ)” value [35] was “inactive” and the “inhibition zone (IZ)” value [36] was “inactive”.
